Converted amounts (≈) assume the structure as drawn. Peptide text beside a SMILES is read from it.
Assays:
Pseudomonas aeruginosa [1] = test: Compound tested for the antimicrobial activity against Pseudomonas aeruginosa strain 8; type: functional
Method in brief: (§1)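 Microbroth dilution in Tryptic Soy Broth; inoculum 5×10^5 CFU/mL; plates incubated at 37 °C for 18-20 h; value reported as minimal inhibitory concentration (µg/mL).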

Pseudomonas aeruginosa [2] = test: Compound tested for the antimicrobial activity against Pseudomonas aeruginosa strain 6; type: functional; method in brief: as §1
Pseudomonas aeruginosa [3] = test: Compound tested for the antimicrobial activity against Pseudomonas aeruginosa strain 7; type: functional; method in brief: as §1
Staphylococcus aureus [4] = test: Compound tested for the activity against Staphylococcus aureus strain 9; type: functional; method in brief: as §1
Pseudomonas aeruginosa [5] = test: Compound tested for the antimicrobial activity against Pseudomonas aeruginosa strain 11; type: functional; method in brief: as §1
Pseudomonas aeruginosa [6] = test: Compound tested for the antimicrobial activity against Pseudomonas aeruginosa strain 4; type: functional; method in brief: as §1
Staphylococcus aureus [7] = test: Compound tested for the activity against Staphylococcus aureus strain 11; type: functional; method in brief: as §1
Staphylococcus aureus [8] = test: Compound tested for the activity against Staphylococcus aureus strain 3; type: functional; method in brief: as §1
Pseudomonas aeruginosa [9] = test: Compound tested for in vitro susceptibility against ATCC strain 27853 of Pseudomonas aeruginosa; type: functional; conditions: ATCC 27853; method in brief: as §1
Staphylococcus aureus [10] = test: Compound tested for the activity against Staphylococcus aureus strain 7; type: functional; method in brief: as §1
Staphylococcus aureus [11] = test: Compound tested for in vitro susceptibility against ATCC strain 29213 of Staphylococcus aureus; type: functional; method in brief: as §1
Pseudomonas aeruginosa [12] = test: Compound tested for the antimicrobial activity against Pseudomonas aeruginosa strain 2; type: functional; method in brief: as §1
Pseudomonas aeruginosa [13] = test: Compound tested for the antimicrobial activity against Pseudomonas aeruginosa strain 1; type: functional; method in brief: as §1
Shigella flexneri = test: Compound tested for the antimicrobial activity against Shigella flexneri; type: functional
Method in brief: (§2)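 MIC by microbroth dilution in Tryptic Soy Broth; inoculum 5×10^5 CFU/mL; plates incubated 18-20 h at 37 °C; assay pH approximately 7.4.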

Staphylococcus aureus [14] = test: Compound tested for the activity against Staphylococcus aureus strain 1; type: functional; method in brief: as §1
Staphylococcus aureus [15] = test: Compound tested for the activity against Staphylococcus aureus strain 2; type: functional; method in brief: as §1
Staphylococcus aureus [16] = test: Compound tested for the activity against Staphylococcus aureus strain 8; type: functional; method in brief: as §1
Staphylococcus aureus [17] = test: Compound tested for the activity against Staphylococcus aureus strain 6; type: functional; method in brief: as §1
Pseudomonas aeruginosa [18] = test: Compound tested for the antimicrobial activity against Pseudomonas aeruginosa strain 9; type: functional; method in brief: as §1
Enterobacter cloacae [19] = test: (§3) Compound tested for the antimicrobial activity against Enterobacter cloacae ROS; type: functional, enterobacter cloacaeros; method in brief: as §2
Enterobacter cloacae [20] = test: Compound tested for the antimicrobial activity against Enterobacter cloacae; type: functional; method in brief: as §1
[21] = system: Salmonella enterica subsp. enterica serovar Anatum; test: (§4) Compound tested for the antimicrobial activity against S. a natum; type: functional, salmoneila anatum; method in brief: as §1
Proteus mirabilis = test: Compound tested for the antimicrobial activity against Proteus mirabilis; type: functional; method in brief: as §1
Pseudomonas aeruginosa [22] = test: Compound tested for the antimicrobial activity against Pseudomonas aeruginosa strain ATCC 25916; type: functional; method in brief: as §1
Staphylococcus aureus [23] = test: Compound tested for the activity against Staphylococcus aureus strain 5; type: functional; method in brief: as §1
Staphylococcus aureus [24] = test: Compound tested for the activity against Staphylococcus aureus strain 10; type: functional; method in brief: as §1
Staphylococcus aureus [25] = test: Compound tested for the activity against Staphylococcus aureus strain ATCC 28953; type: functional; method in brief: as §1
Pseudomonas aeruginosa [26] = test: Compound tested for the antimicrobial activity against Pseudomonas aeruginosa strain 10; type: functional; method in brief: as §1
Escherichia coli = test: Compound tested for in vitro susceptibility against ATCC strain 25922 of Escherichia coli; type: functional; conditions: ATCC25922; method in brief: as §1
[27] = system: Acinetobacter calcoaceticus subsp. anitratus; test: (§5) Compound tested for the antimicrobial activity against Acinetobacter anitratus; type: functional; method in brief: as §2
Klebsiella pneumoniae = test: Compound tested for the antimicrobial activity against Klebsiella pneumoniae; type: functional; method in brief: as §2
Staphylococcus aureus [28] = test: Compound tested for the activity against Staphylococcus aureus strain 4; type: functional; method in brief: as §1
Pseudomonas aeruginosa [29] = test: Compound tested for the antimicrobial activity against Pseudomonas aeruginosa strain 3; type: functional; method in brief: as §1
Pseudomonas aeruginosa [30] = test: Compound tested for the antimicrobial activity against Pseudomonas aeruginosa strain 5; type: functional; method in brief: as §1
[31] = Hemolytic activity towards human erythrocytes is evaluated for magainin 2 at peptide concentration of 25 ug/mL; type: functional
Method in brief: (§6)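 Washed human erythrocytes from healthy volunteers (3 mL packed cells, PBS pH 7.4 washes, diluted to 20 mL) exposed to peptide in PBS at 25-200 µg/mL, 30 min at 37 °C; supernatant absorbance at 576 nm after centrifugation; 0.1% Triton X-100 taken as 100% hemolysis; duplicates.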

[32] = Hemolytic activity towards human erythrocytes is evaluated for magainin 2 at peptide concentration of 200 µg/mL; type: functional; method in brief: as §6
[33] = Hemolytic activity towards human erythrocytes is evaluated for magainin 2 at peptide concentration of 50 µg/mL; type: functional; method in brief: as §6
[34] = Hemolytic activity towards human erythrocytes is evaluated for magainin 2 at peptide concentration of 100 µg/mL; type: functional; method in brief: as §6
Enterobacter cloacae [35] = test: as §3; type: functional; method in brief: as §2
[36] = system: Salmonella enterica subsp. enterica serovar Anatum; test: as §4; type: functional, salmoneila onotum; method in brief: as §1
[37] = system: Acinetobacter calcoaceticus subsp. anitratus; test: as §5; type: functional, aeinetobacter anitrotap; method in brief: as §2

Compound | MIC (Pseudomonas aeruginosa [1]) [µg/mL] | MIC (Pseudomonas aeruginosa [2]) [µg/mL] | MIC (Pseudomonas aeruginosa [3]) [µg/mL] | MIC (Staphylococcus aureus [4]) [µg/mL] | MIC (Pseudomonas aeruginosa [5]) [µg/mL] | MIC (Pseudomonas aeruginosa [6]) [µg/mL] | MIC (Staphylococcus aureus [7]) [µg/mL] | MIC (Staphylococcus aureus [8]) [µg/mL] | MIC (Pseudomonas aeruginosa [9]) [µg/mL] | MIC (Staphylococcus aureus [10]) [µg/mL] | MIC (Staphylococcus aureus [11]) [µg/mL] | MIC (Pseudomonas aeruginosa [12]) [µg/mL] | MIC (Pseudomonas aeruginosa [13]) [µg/mL] | MIC (Shigella flexneri) [µg/mL] | MIC (Staphylococcus aureus [14]) [µg/mL] | MIC (Staphylococcus aureus [15]) [µg/mL] | MIC (Staphylococcus aureus [16]) [µg/mL] | MIC (Staphylococcus aureus [17]) [µg/mL] | MIC (Pseudomonas aeruginosa [18]) [µg/mL] | MIC (Escherichia coli) [µg/mL] | other results
CC(C)C[C@H](NC(=O)[C@H](CCCCN)NC(=O)[C@H](CC(C)C)NC(=O)[C@H](Cc1c[nH]c2ccccc12)NC(=O)[C@H](CCCCN)NC(=O)[C@@H](N)CCCCN)C(=O)N[C@@H](Cc1c[nH]c2ccccc12)C(=O)N[C@@H](CCCCN)C(=O)N[C@@H](C)C(=O)N[C@@H](Cc1c[nH]c2ccccc12)C(=O)O (H-KKWLKLWKAW-OH) | 50 (≈ 36.1 µM) | > 100 | 50 (≈ 36.1 µM) | > 100 | 50 (≈ 36.1 µM) | 50 (≈ 36.1 µM) | > 100 | > 100 | 12.5 (≈ 9.01 µM) | > 100 | 12.5 (≈ 9.01 µM) | 12.5 (≈ 9.01 µM) | 25 (≈ 18 µM) | < 0.39 | > 100 | > 100 | > 100 | > 100 | > 100 | 25 (≈ 18 µM) | MIC (Enterobacter cloacae [19]): 50 µg/mL (≈ 36.1 µM); MIC (Enterobacter cloacae [20]): < 0.39 µg/mL; MIC [21]: 12.5 µg/mL (≈ 9.01 µM); MIC (Proteus mirabilis): > 100 µg/mL; MIC (Pseudomonas aeruginosa [22]): 25 µg/mL (≈ 18 µM); MIC (Staphylococcus aureus [23]): > 100 µg/mL; MIC (Staphylococcus aureus [24]): > 100 µg/mL; MIC (Staphylococcus aureus [25]): > 100 µg/mL; MIC (Pseudomonas aeruginosa [26]): 50 µg/mL (≈ 36.1 µM); MIC [27]: < 0.39 µg/mL; MIC (Klebsiella pneumoniae): > 100 µg/mL; MIC (Staphylococcus aureus [28]): > 100 µg/mL; MIC (Pseudomonas aeruginosa [29]): 50 µg/mL (≈ 36.1 µM); MIC (Pseudomonas aeruginosa [30]): 50 µg/mL (≈ 36.1 µM)
CC(C)C[C@H](NC(=O)[C@H](CCCCN)NC(=O)[C@H](CCCCN)NC(=O)[C@H](Cc1c[nH]c2ccccc12)NC(=O)[C@@H](N)CCCCN)C(=O)N[C@@H](C)C(=O)N[C@@H](CCCCN)C(=O)N[C@@H](CCCCN)C(=O)N[C@@H](Cc1c[nH]c2ccccc12)C(=O)O (H-KWKKLAKKW-OH) | – | – | – | – | – | – | – | – | 12.5 (≈ 10.3 µM) | – | 25 (≈ 20.6 µM) | – | – | – | – | – | – | – | – | 25 (≈ 20.6 µM) | Hemolysis [31]: 0%; Hemolysis [32]: 0%; Hemolysis [33]: 0%; Hemolysis [34]: 0%
CC(C)C[C@H](NC(=O)[C@H](C)NC(=O)[C@H](CCCCN)NC(=O)[C@H](C)NC(=O)[C@H](CC(C)C)NC(=O)[C@H](CCCCN)NC(=O)[C@H](C)NC(=O)[C@H](CC(C)C)NC(=O)[C@H](CCCCN)NC(=O)[C@H](CCCCN)NC(=O)[C@H](C)NC(=O)[C@H](CC(C)C)NC(=O)[C@H](CCCCN)NC(=O)[C@H](CCCCN)NC(=O)[C@H](C)NC(=O)[C@H](CC(C)C)NC(=O)[C@@H](N)CCCCN)C(=O)O (H-KLAKKLAKKLAKLAKAL-OH) | – | – | – | – | – | – | – | – | 50 (≈ 27.2 µM) | – | 200 (≈ 109 µM) | – | – | – | – | – | – | – | – | 25 (≈ 13.6 µM) | –
CC(C)C[C@H](NC(=O)[C@H](CCCCN)NC(=O)[C@H](CC(C)C)NC(=O)[C@H](Cc1c[nH]c2ccccc12)NC(=O)[C@H](CCCCN)NC(=O)[C@H](CCCCN)NC(=O)[C@H](C)NC(=O)[C@H](Cc1c[nH]c2ccccc12)NC(=O)[C@H](CCCCN)NC(=O)[C@H](CCCCN)NC(=O)[C@H](Cc1c[nH]c2ccccc12)NC(=O)[C@H](CC(C)C)NC(=O)[C@@H](N)CCCCN)C(=O)N[C@@H](Cc1c[nH]c2ccccc12)C(=O)N[C@@H](CCCCN)C(=O)N[C@@H](C)C(=O)N[C@@H](Cc1c[nH]c2ccccc12)C(=O)O (H-KLWKKWAKKWLKLWKAW-OH) | 12.5 (≈ 5.37 µM) | > 100 | 12.5 (≈ 5.37 µM) | 25 (≈ 10.7 µM) | > 100 | 12.5 (≈ 5.37 µM) | 25 (≈ 10.7 µM) | 25 (≈ 10.7 µM) | 3.12 (≈ 1.34 µM) | 25 (≈ 10.7 µM) | 50 (≈ 21.5 µM) | 3.12 (≈ 1.34 µM) | 6.25 (≈ 2.68 µM) | 3.12 (≈ 1.34 µM) | 12.5 (≈ 5.37 µM) | 6.25 (≈ 2.68 µM) | 25 (≈ 10.7 µM) | 12.5 (≈ 5.37 µM) | > 100 | 6.25 (≈ 2.68 µM) | Hemolysis [31]: 10%; Hemolysis [32]: 55%; MIC (Enterobacter cloacae [35]): 25 µg/mL (≈ 10.7 µM); MIC (Enterobacter cloacae [20]): < 0.39 µg/mL; MIC (Proteus mirabilis): > 100 µg/mL; MIC (Pseudomonas aeruginosa [22]): 3.12 µg/mL (≈ 1.34 µM); MIC (Staphylococcus aureus [23]): 12.5 µg/mL (≈ 5.37 µM); MIC (Staphylococcus aureus [24]): 25 µg/mL (≈ 10.7 µM); Hemolysis [33]: 18%; MIC (Staphylococcus aureus [25]): 25 µg/mL (≈ 10.7 µM); MIC (Pseudomonas aeruginosa [26]): 25 µg/mL (≈ 10.7 µM); Hemolysis [34]: 31%; MIC (Klebsiella pneumoniae): 12.5 µg/mL (≈ 5.37 µM); MIC (Staphylococcus aureus [28]): 12.5 µg/mL (≈ 5.37 µM); MIC (Pseudomonas aeruginosa [29]): 12.5 µg/mL (≈ 5.37 µM); MIC (Pseudomonas aeruginosa [30]): 12.5 µg/mL (≈ 5.37 µM); MIC [36]: 12.5 µg/mL (≈ 5.37 µM); MIC [37]: 3.12 µg/mL (≈ 1.34 µM)
CC(C)C[C@H](NC(=O)[C@H](CCCCN)NC(=O)[C@H](CCCCN)NC(=O)[C@H](CC(C)C)NC(=O)[C@H](CC(C)C)NC(=O)[C@H](CCCCN)NC(=O)[C@H](CC(C)C)NC(=O)[C@H](CC(C)C)NC(=O)[C@H](CCCCN)NC(=O)[C@@H](N)CCCCN)C(=O)O (H-KKLLKLLKKL-OH) | – | – | – | – | – | – | – | – | > 200 | – | > 200 | – | – | – | – | – | – | – | – | > 200 | –
